From ChEMBL document CHEMBL1157626, “A concise synthesis of 1,4-dihydro-[1,4]diazepine-5,7-dione, a novel 7-TM receptor ligand core structure with melanocortin receptor agonist activity” (Bioorg Med Chem, 2010)
Calls of active or inactive are those of the source. No cut-off for these calls is given here.

Experiments:
[1] = target: T1, Melanocyte-stimulating hormone receptor (Homo sapiens, UniProt Q01726); test: Agonist activity at human MC1R expressed in CHO cells after 4 hrs by luciferase reporter gene assay relative to alpha-melanocyte stimulating hormone; type: functional, cell-based; design: concentration or dose not given beside the values
How it was run: (§1)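 CHO-6xCRE-luc+ cells expressing the human receptor, plated at 4000 cells/well in DMEM/F12 with 10% FBS 48 h before assay. Switched to serum-free medium 16 h before compound addition, then incubated 4 h at 37 °C. Luciferase read after 10 min dark adaptation. Activity expressed as % of fold stimulation by 1 × 10^-7 M NDP-aMSH (duplicate control wells).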
Target sequence in this assay (Q01726 whole entry, looked up): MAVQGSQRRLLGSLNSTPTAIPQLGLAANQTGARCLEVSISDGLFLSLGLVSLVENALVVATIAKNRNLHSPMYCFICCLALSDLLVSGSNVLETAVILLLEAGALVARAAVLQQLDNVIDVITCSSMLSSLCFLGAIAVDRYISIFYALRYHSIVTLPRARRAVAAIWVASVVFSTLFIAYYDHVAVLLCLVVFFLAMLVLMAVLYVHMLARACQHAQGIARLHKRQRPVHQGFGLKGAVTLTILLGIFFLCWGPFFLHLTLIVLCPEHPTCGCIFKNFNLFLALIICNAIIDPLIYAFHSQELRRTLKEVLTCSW

Melanocortin receptor 4 [2] = target: T2, Melanocortin receptor 4 (Homo sapiens, UniProt P32245); test: Agonist activity at human MC4R expressed in CHO cells after 4 hrs by luciferase reporter gene assay; type: functional, cell-based; how it was run: as §1
T2 sequence (P32245 whole entry): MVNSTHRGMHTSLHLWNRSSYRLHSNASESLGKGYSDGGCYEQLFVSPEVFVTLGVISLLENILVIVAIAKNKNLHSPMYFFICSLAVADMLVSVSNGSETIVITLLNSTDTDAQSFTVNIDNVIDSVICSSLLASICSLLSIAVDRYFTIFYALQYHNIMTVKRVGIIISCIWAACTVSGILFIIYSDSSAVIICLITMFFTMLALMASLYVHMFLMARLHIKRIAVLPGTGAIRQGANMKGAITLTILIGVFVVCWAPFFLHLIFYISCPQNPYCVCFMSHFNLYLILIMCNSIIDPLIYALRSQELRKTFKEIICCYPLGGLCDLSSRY

Melanocortin receptor 4 [3] = target: T2, Melanocortin receptor 4; test: Agonist activity at human MC4R expressed in CHO cells after 4 hrs by luciferase reporter gene assay relative to alpha-melanocyte stimulating hormone; type: functional, cell-based; how it was run: as §1
Melanocortin receptor 4 [4] = target: T2, Melanocortin receptor 4; test: Agonist activity at human MC4R expressed in CHO cells at 10 uM after 4 hrs by luciferase reporter gene assay relative to alpha-melanocyte stimulating hormone; type: functional, cell-based; how it was run: as §1
[5] = target: T1, Melanocyte-stimulating hormone receptor; test: Agonist activity at human MC1R expressed in CHO cells after 4 hrs by luciferase reporter gene assay; type: functional, cell-based; how it was run: as §1
Target sequence in this assay (Q01726 whole entry): as the sequence (Q01726 whole entry, looked up) above

[6] = target: T1, Melanocyte-stimulating hormone receptor; test: Agonist activity at human MC1R expressed in CHO cells at 10 uM after 4 hrs by luciferase reporter gene assay relative to alpha-melanocyte stimulating hormone; type: functional, cell-based; how it was run: as §1
Target sequence in this assay (Q01726 whole entry, looked up): as above

Homo sapiens = organism: Homo sapiens; test: Selectivity for human MC1R over human MC4R
Rattus norvegicus [7] = test: Anorexigenic activity in lean Sprague-Dawley rat assessed as suppression of peptide YY-induced food intake at 100 pmol, icv administered 15 mins before peptide YY challenge measured for 3 hrs in presence of MC4R antagonist SHU9119; type: functional, organism-based
How it was run: (§2)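 Lean Sprague-Dawley rats (~400 g) with third-ventricle cannulae. Saline or 1 nmol SHU9119 given ICV 30 min before vehicle (2% DMSO/saline) or test compound ICV. 0.23 nmol PYY given ICV 15 min later. Powdered chow intake logged every half hour for 3 h. N = 7–8 per group.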

Rattus norvegicus [8] = test: Anorexigenic activity in lean Sprague-Dawley rat assessed as suppression of peptide YY-induced food intake at 100 pmol, icv administered 15 mins before peptide YY challenge measured for 3 hrs; type: functional, organism-based; how it was run: as §2

Row | Compound | Activity [1] [%] | EC50 (Melanocortin receptor 4 [2]; read-out: pEC50 (converted)) [nM] | Activity (Melanocortin receptor 4 [3]) | Efficacy (Melanocortin receptor 4 [4]) [%] | EC50 ([5]; read-out: pEC50 (converted)) [nM] | EC50 (Melanocortin receptor 4 [2]; read-out: EC50) [nM] | further results
1 | COc1ccc(N(C(=O)CN2C=CN(c3ccccc3)C(=O)C(Cc3n[nH]c4cc(F)ccc34)C2=O)C(C)C)cc1 (racemic) | 83 | 355 | 39 | – | – | – | –
2 | CC(C)N(C(=O)CN1C=CN(c2ccccc2)C(=O)C(Cc2n[nH]c3ccccc23)C1=O)c1ccc(O)cc1 (single isomer, unassigned; form 2) [listing 1 of 2 here] | 16 | – | – | 5 | – | – | –
3 | COc1ccc(N(C(=O)CN2C=CN(c3cccnc3)C(=O)C(Cc3n[nH]c4cc(F)ccc34)C2=O)C(C)C)cc1 (racemic) | 65 | 661 | 31 | – | 12.6 | – | –
4 | O=C(CN1C=CN(c2ccccc2)C(=O)C(Cc2n[nH]c3ccccc23)C1=O)CP(=O)(Oc1ccccc1)Oc1ccccc1 (racemic) | – | – | – | 5 | – | > 30000 | Efficacy [6]: 1%; EC50 ([5]; read-out: EC50): > 30000 nM
5 | CC(C)N(C(=O)CN1C=CN(c2ccccc2)C(=O)[C@H](Cc2n[nH]c3cc(F)ccc23)C1=O)c1ccccc1 | 79 | 1260 | 23 | – | 35.5 | – | –
6 | O=C(CN1C=CN(c2ccccc2)C(=O)C(Cc2n[nH]c3ccccc23)C1=O)CP(=O)(O)Oc1ccccc1 (racemic) | – | – | – | 4 | – | > 30000 | Efficacy [6]: 3%; EC50 ([5]; read-out: EC50): > 30000 nM
7 | COc1ccc(N(C(=O)CN2C=CN(C3CCCCC3)C(=O)C(Cc3n[nH]c4ccccc34)C2=O)C(C)C)cc1 (racemic) | – | – | – | 19 | – | > 30000 | Efficacy [6]: 25%; EC50 ([5]; read-out: EC50): > 30000 nM
8 | CC(C)N(C(=O)CN1C=CN(c2ccccc2)C(=O)C(Cc2n[nH]c3ccccc23)C1=O)c1ccc(OC(F)(F)F)cc1 (racemic) | 91 | 151 | 78 | – | – | – | –
9 | O=C1C(Cc2n[nH]c3cc(F)ccc23)C(=O)N(c2ccccc2)C=CN1CC(=O)N1CCCCc2ccccc21 (racemic) | 61 | 437 | 16 | – | – | – | Selectivity ratio (Homo sapiens): > 100
10 | CC(C)N(C(=O)CN1C=CN(c2ccccc2)C(=O)C(Cc2n[nH]c3cc(F)ccc23)C1=O)c1ccc(F)cc1 (racemic) | 53 | 178 | 19 | – | – | – | –
11 | O=C1[C@@H](Cc2n[nH]c3ccccc23)C(=O)N(c2ccccc2)C=CN1CC(=O)N1CCCCc2ccccc21 | 86 | 100 | 27 | – | 1.58 | – | –
12 | CC(C)N(C(=O)CN1C=CN(c2ccccc2)C(=O)C(Cc2n[nH]c3ccccc23)C1=O)c1ccc(O)cc1 (racemic) [listing 1 of 2 here] | 54 | – | 30 | – | – | – | –
13 | CC(C)N(C(=O)CN1C=CN(c2ccccc2)C(=O)C(Cc2n[nH]c3ccccc23)C1=O)c1ccc(N2CCOCC2)cc1 (racemic) | 22 | – | – | 3 | 832 | > 30000 | –
14 | CC(C)N(C(=O)CN1C=CN(c2ccccc2)C(=O)[C@@H](Cc2n[nH]c3cc(F)ccc23)C1=O)c1ccccc1 | – | – | – | 0 | – | > 30000 | Efficacy [6]: 2%; EC50 ([5]; read-out: EC50): > 30000 nM
15 | CC(C)N(C(=O)CN1C=CN(c2ccccc2)C(=O)C(Cc2n[nH]c3ccccc23)C1=O)c1ccccc1 (racemic) | 42 | 3240 | 22 | – | 708 | – | –
16 | CC(C)N(C(=O)CN1C=CN(c2ccccc2)C(=O)C(Cc2n[nH]c3ccccc23)C1=O)c1ccc(O)cc1 (racemic) [listing 2 of 2 here] | – | 1000 | – | – | 550 | – | –
17 | CC(C)N(C(=O)CN1C=CN(c2ccccc2)C(=O)C(Cc2n[nH]c3ccccc23)C1=O)c1ccc(O)cc1 (single isomer, unassigned; form 1) [listing 1 of 2 here] | – | 1000 | – | – | – | – | –
18 | O=C1[C@H](Cc2n[nH]c3ccccc23)C(=O)N(c2ccccc2)C=CN1CC(=O)N1CCCCc2ccccc21 | 76 | 794 | 20 | – | 61.7 | – | –

Row | Compound | Activity [1] [%] | EC50 (Melanocortin receptor 4 [2]; read-out: pEC50 (converted)) [nM] | Activity (Melanocortin receptor 4 [3]) | Efficacy (Melanocortin receptor 4 [4]) [%] | EC50 ([5]; read-out: pEC50 (converted)) [nM] | EC50 (Melanocortin receptor 4 [2]; read-out: EC50) [nM] | further results
19 | COc1ccc(N(C(=O)CN2C=CN(c3ccccc3)C(=O)C(Cc3n[nH]c4ccccc34)(OC)C2=O)C(C)C)cc1 (racemic) | 58 | 166 | 74 | – | 1380 | – | –
20 | CC(C)N(C(=O)CN1C=CN(c2ccccc2)C(=O)[C@@H](Cc2n[nH]c3ccccc23)C1=O)c1ccccc1 | – | – | – | 3 | – | > 30000 | Efficacy [6]: 9%; EC50 ([5]; read-out: EC50): > 30000 nM
21 | CC(C)N(C(=O)CN1C=CN(c2ccccc2)C(=O)C(Cc2n[nH]c3ccccc23)C1=O)c1ccc(O)cc1 (single isomer, unassigned; form 2) [listing 2 of 2 here] | – | – | – | – | 52.5 | > 30000 | –
22 | COc1ccc(N(C(=O)CN2C=CN(Cc3ccccc3)C(=O)C(Cc3n[nH]c4ccccc34)C2=O)C(C)C)cc1 (racemic) | 59 | – | – | 6 | 794 | > 30000 | –
23 | COc1ccc(N(C(=O)CN2C=CN(c3ccccc3)C(=O)C(Cc3cc[nH]n3)(Cc3n[nH]c4ccccc34)C2=O)C(C)C)cc1 (racemic) | 30 | 1050 | 16 | – | 398 | – | –
24 | COc1ccc(N(C(=O)CN2C=CN(c3cccnc3)C(=O)C(Cc3n[nH]c4ccccc34)C2=O)C(C)C)cc1 (racemic) | 60 | 2880 | 31 | – | 178 | – | –
25 | COc1ccc(N(C(=O)CN2C=CN(c3ccccc3)C(=O)[C@@H](Cc3n[nH]c4ccccc34)C2=O)C(C)C)cc1 | – | – | – | 14 | 1550 | > 30000 | –
26 | CC(C)N(C(=O)CN1C=CN(C)C(=O)C(Cc2n[nH]c3cc(F)ccc23)C1=O)c1ccc(F)cc1 (racemic) | 62 | – | – | 5 | 3720 | > 30000 | –
27 | O=C1C(Cc2n[nH]c3ccccc23)C(=O)N(c2ccccc2)C=CN1CC(=O)N1CCCCc2ccccc21 (racemic) | 61 | 324 | 17 | – | – | – | –
28 | CC(C)N(C(=O)CN1C=CN(c2ccccc2)C(=O)C(Cc2n[nH]c3ccccc23)C1=O)c1ccc(F)cc1 (racemic) | 54 | 282 | 22 | – | – | – | –
29 | CC(C)N(C(=O)CN1C=CN(c2ccccc2)C(=O)[C@H](Cc2n[nH]c3ccccc23)C1=O)c1ccccc1 | 54 | 1070 | 26 | – | 295 | – | –
30 | COC1(Cc2n[nH]c3ccccc23)C(=O)N(CC(=O)N(c2ccc(F)cc2)C(C)C)C=CN(c2ccccc2)C1=O (racemic) | 33 | 44.7 | 52 | – | 2950 | – | –
31 | COc1ccc(N(C(=O)CN2C=CN(c3ccccc3)C(=O)C(Cc3n[nH]c4ccccc34)C2=O)C(C)C)cc1 (racemic) | 68 | 708 | 45 | – | – | – | inhibition (Rattus norvegicus [7]): inactive; inhibition (Rattus norvegicus [8]): Active
32 | CC(C)N(C(=O)CN1C=CN(c2ccccc2)C(=O)C(Cc2n[nH]c3cc(F)ccc23)C1=O)c1ccccc1 (racemic) | 51 | 537 | 19 | – | 186 | – | –
33 | COc1ccc(N(C(=O)CN2C=CN(C3CCCCC3)C(=O)C(Cc3ccccc3)C2=O)C(C)C)cc1 (racemic) | – | – | – | 0 | – | > 30000 | Efficacy [6]: 0%; EC50 ([5]; read-out: EC50): > 30000 nM
34 | CCn1nc(CC2C(=O)N(CC(=O)N(c3ccc(OC)cc3)C(C)C)C=CN(c3ccccc3)C2=O)c2ccccc21 (racemic) | – | – | – | 5 | – | > 30000 | Efficacy [6]: 2%; EC50 ([5]; read-out: EC50): > 30000 nM
35 | COc1ccc(N(C(=O)CN2C=CN(c3ccccc3)C(=O)C(Cc3nn(C)c4ccccc34)C2=O)C(C)C)cc1 (racemic) | – | – | – | 5 | – | > 30000 | Efficacy [6]: 6%; EC50 ([5]; read-out: EC50): > 30000 nM
36 | CC(C)N(C(=O)CN1C=CN(c2ccccc2)C(=O)C(Cc2n[nH]c3ccccc23)C1=O)c1ccc(O)cc1 (single isomer, unassigned; form 1) [listing 2 of 2 here] | 79 | – | 44 | – | – | – | –
